Tests used:
[1] = molecular target: CSNK1D (Homo sapiens, UniProt P48730); experiment: KINOMEscan primary screen binding; details: 10 μM; lower numbers indicate stronger hits
Summary of the method: (§1)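 Test compound profiled as a single-concentration primary binding screen across a panel of 100 kinases by the KINOMEscan service, at 10 μM. Binding interactions were reported as % Ctrl, with lower values indicating stronger hits. A selectivity score, S(35), was also calculated across the panel.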

[2] = molecular target: Pim1 (Homo sapiens, UniProt P11309); experiment: KINOMEscan primary screen binding; details: 10 μM; lower numbers indicate stronger hits
Chain of Pim1 (P11309 whole entry): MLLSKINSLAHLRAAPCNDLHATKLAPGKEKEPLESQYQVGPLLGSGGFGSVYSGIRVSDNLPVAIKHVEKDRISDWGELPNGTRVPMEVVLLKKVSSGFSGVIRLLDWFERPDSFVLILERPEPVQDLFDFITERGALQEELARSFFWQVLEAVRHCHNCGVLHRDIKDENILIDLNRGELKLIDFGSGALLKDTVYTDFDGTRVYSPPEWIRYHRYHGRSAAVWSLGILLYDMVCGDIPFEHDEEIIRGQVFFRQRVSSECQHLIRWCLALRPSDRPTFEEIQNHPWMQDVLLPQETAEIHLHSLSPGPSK
Summary of the method: as §1

[3] = molecular target: Pim3 (Homo sapiens, UniProt Q86V86); experiment: KINOMEscan primary screen binding; details: 10 μM; lower numbers indicate stronger hits
Summary of the method: as §1

[4] = test system: panel of 100 kinases; experiment: KINOMEscan selectivity over kinase panel; assay type: binding; details: KINOMEscan panel of 100 kinases, 10 μM
[5] = test system: DU-145 cells; experiment: Growth inhibition of DU-145 prostate cancer cells; assay type: cell-based; details: read-out: IC50, growth inhibition of DU-145 cells; human prostate cancer cell line DU-145

Chain of CSNK1D (P48730 whole entry): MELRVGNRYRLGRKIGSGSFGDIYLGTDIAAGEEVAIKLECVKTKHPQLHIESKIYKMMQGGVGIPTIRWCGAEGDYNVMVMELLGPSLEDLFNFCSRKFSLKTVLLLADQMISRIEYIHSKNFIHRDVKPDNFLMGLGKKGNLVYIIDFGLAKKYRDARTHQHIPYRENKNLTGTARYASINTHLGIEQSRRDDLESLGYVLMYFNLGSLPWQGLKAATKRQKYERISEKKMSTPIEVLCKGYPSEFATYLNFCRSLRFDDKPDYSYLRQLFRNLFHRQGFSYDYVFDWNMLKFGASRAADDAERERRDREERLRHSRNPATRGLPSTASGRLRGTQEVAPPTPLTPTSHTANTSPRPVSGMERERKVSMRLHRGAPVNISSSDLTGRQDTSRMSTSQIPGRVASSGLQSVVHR

Compound	% Ctrl CSNK1D [1] [% control]	% Ctrl Pim1 [2] [% control]	% Ctrl Pim3 [3] [% control]	selectivity score S(35) [4]	IC50 [5] [nM]
O=C1C2=C(C(=O)c3c(O)ccc(O)c31)[C@@H](O)[C@@H](O)[C@@H](O)C2 [Compound 4]	30	34	36	0.022	–
CC(C)(C)OC1CC(O)CC2C(=O)c3c(O)ccc(O)c3C(=O)C12 (stereo not drawn) [Compound 9]	–	–	–	–	2020
CC(C)C(C)OC1CC(=O)CC2C(=O)c3c(O)ccc(O)c3C(=O)C12 (stereo not drawn) [Compound 7]	–	–	–	–	3210

Reference: paper PMC4899092 (Bioorganic & medicinal chemistry letters, 2016)
